Experiments:
Cavia porcellus [1] = organism: Cavia porcellus; test: Inhibition of spontaneous tone in guinea pig isolated trachealis; type: functional, Trachea
Cavia porcellus [2] = organism: Cavia porcellus; test: Intrinsic activity was measured for inhibition of spontaneous tone in guinea pig isolated trachealis; type: functional
Method in brief: (§1)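 Spontaneously toned guinea pig trachealis, with compounds added cumulatively. Intrinsic activity is the ratio of maximum relaxation at concentrations up to 20 μM to the maximum relaxation produced by isoprenaline (10⁻³ M) at the end of the experiment, expressed as an arithmetic mean.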

Cavia porcellus [3] = organism: Cavia porcellus; test: Intrinsic activity was measured for inhibition of spontaneous tone in guinea pig isolated trachealis; e=Insufficient material for evaluation; type: functional; method in brief: as §1
Cavia porcellus [4] = organism: Cavia porcellus; test: Compound was measured for inhibition of spontaneous tone in guinea pig isolated trachealis; e=Insufficient material for evaluation; type: functional
Method in brief: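 Spontaneously developed tension held at […]. Compounds added cumulatively. Inhibition expressed as a percentage of the relaxation produced by isoprenaline (10⁻³ M) given at the end. IC50 is the concentration giving 50% of the isoprenaline response, read from the dose-response curve; generally a geometric mean of four or more determinations.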

Row | IC50 (Cavia porcellus [1]; Cavia porcellus, Trachea) [µM] | IC50 (Cavia porcellus [1]) [µM] | IC50 (Cavia porcellus [4]) | SMILES | Intrinsic activity (Cavia porcellus [2]) | Intrinsic activity (Cavia porcellus [3])
1 | 1.94 | – | – | CC1(C)c2ccc(C#N)cc2[C@@H](n2ccccc2=O)[C@@H]1O | 0.81 | –
2 | 2.17 | – | – | CCc1ccc2c(c1)[C@@H](n1ccccc1=O)[C@H](O)C2(C)C | 0.93 | –
3 | 14 | – | – | CC1(C)C=C(CN2CCCC2=O)c2cc(C#N)ccc21 | 0.6 | –
4 | > 20 | – | – | CC1(C)c2cc(C#N)ccc2[C@@H](N2CCCCC2=O)[C@@H]1O | 0.17 | –
5 | 5.26 | – | – | CC1(C)C=C(n2ccccc2=O)c2cc(C#N)ccc21 | 0.77 | –
6 | 0.27 | – | – | CC1(C)c2ccc(C#N)cc2[C@@H](N2CCCCC2=O)[C@@H]1O | 0.94 | –
7 | > 20 | – | – | CC1(C)c2cc(C(F)(F)F)ccc2[C@@H](n2ccccc2=O)[C@@H]1O | 0.14 | –
8 | > 20 | – | – | CC1(C)C=C(Cn2ccccc2=O)c2cc(C#N)ccc21 | 0.32 | –
9 | 0.49 | – | – | CC1(C)Oc2ccc(C#N)cc2[C@@H](N2CCCC2=O)[C@@H]1O [LEVCROMAKALIM] | 0.88 | –
10 | 0.84 | – | – | CC1(C)C=C(n2ccccc2=O)c2cc([N+](=O)[O-])ccc21 | 0.95 | –
11 | 8.5 | – | – | CC1(C)C=C(N2CCCCC2=O)c2ccc(C(F)(F)F)cc21 | 0.89 | –
12 | > 20 | – | – | CC1(C)c2ccc(N)cc2[C@@H](n2ccccc2=O)[C@@H]1O | 0.1 | –
13 | 2.42 | – | – | C[C@@H]1CCC(=O)N1C1=CC(C)(C)c2ccc([N+](=O)[O-])cc21 | 0.84 | –
14 | 0.15 | – | – | CC1(C)c2ccc([N+](=O)[O-])cc2[C@@H](n2ccccc2=O)[C@@H]1O | 0.89 | –
15 | – | – | Insufficient material | C[C@H]1CCC(=O)N1C1=CC(C)(C)c2ccc([N+](=O)[O-])cc21 | – | Insufficient material

More lines, now with the values behind:

Row | SMILES | IC50 (Cavia porcellus [1]; Cavia porcellus, Trachea) [µM] | IC50 (Cavia porcellus [1]) [µM] | IC50 (Cavia porcellus [4]) | Intrinsic activity (Cavia porcellus [2]) | Intrinsic activity (Cavia porcellus [3])
16 | CC1(C)c2ccc([N+](=O)[O-])cc2[C@@H](N2CCCC2=O)[C@@H]1O | 2.8 | – | – | 0.88 | –
17 | CC1(C)c2cc(C(F)(F)F)ccc2[C@@H](N2CCCCC2=O)[C@@H]1O | > 20 | – | – | 0.15 | –
18 | CC1CCC(=O)N1[C@@H]1c2cc([N+](=O)[O-])ccc2C(C)(C)[C@H]1O (stereo in doubt; 36a) | – | – | – | 0.89 | –
19 | CC1(C)C=C(N2CCCCC2=O)c2cc([N+](=O)[O-])ccc21 | – | – | – | 0.94 | –
20 | CCc1ccc2c(c1)[C@@H](N1CCCCC1=O)[C@H](O)C2(C)C | 2.78 | – | – | 0.84 | –
21 | CC1(C)c2ccc([N+](=O)[O-])cc2[C@@H](N2CCCCC2=O)[C@H]1O | 0.35 | – | – | 0.89 | –
22 | CC1(C)c2ccc(I)cc2[C@@H](N2CCCCC2=O)[C@@H]1O | – | – | – | 0.96 | –
23 | O=C1CCCN1[C@@H]1c2cc([N+](=O)[O-])ccc2C[C@H]1O | > 20 | – | – | 0.4 | –
24 | C[C@@H]1CCC(=O)N1[C@@H]1c2cc([N+](=O)[O-])ccc2C(C)(C)[C@H]1O (stereo in doubt; 37) | – | > 20 | – | 0.3 | –
25 | CC1CCC(=O)N1[C@@H]1c2cc([N+](=O)[O-])ccc2C(C)(C)[C@H]1O (stereo in doubt; 36b) | – | 3.9 | – | 0.9 | –
26 | CC1(C)c2ccc([N+](=O)[O-])cc2[C@@H](N2CCCC2=O)[C@H]1O (relative stereo) | > 20 | – | – | 0.26 | –
27 | CC1(C)Oc2ccc(C#N)cc2C(N2CCCC2=O)C1O (centres undefined) [CROMAKALIM] | – | – | – | 0.89 | –
28 | CCc1ccc2c(c1)C(C)(C)[C@@H](O)[C@@H]2N1CCCCC1=O | > 20 | – | – | 0.4 | –
29 | C[C@@H]1CCC(=O)N1[C@@H]1c2cc([N+](=O)[O-])ccc2C(C)(C)[C@H]1O (stereo in doubt; 36) | – | 0.26 | – | 0.99 | –

— ChEMBL document CHEMBL1125827, “Synthesis and smooth muscle relaxant activity of a new series of potassium channel activators: 3-amido-1,1-dimethylindan-2-ols” (J Med Chem, 1991)
